Test system: HEK-293T
Assay: Multiplex assay against HEK293T
Assay type: toxicity, cell-based
Conditions: human
Method in brief: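 On a CQ1 microscope at 37°C and 5% CO2, live cells were imaged after compound addition. They had been stained at seeding with Hoechst33342, BioTracker Green Microtubule Cytoskeleton Dye, MitoTracker Red and Annexin V Alexa Fluor 680. CellPathfinder machine-learning gating assigned cells to Hoechst high-intensity objects or normal cells, normal cells to healthy, pyknosed or fragmented nuclei, and pyknosed cells to mitotic or apoptotic. Tubulin, mitochondrial-mass and membrane-permeability phenotypes are per cents of healthy-nucleus cells.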

[1] = 12 h, 1 µM, compound concentration 1 uM, replicate 1
[2] = 12 h, 1 µM, compound concentration 1 uM, replicate 2
[3] = 12 h, 10 µM, compound concentration 10 uM, replicate 1
[4] = 12 h, 10 µM, compound concentration 10 uM, replicate 2
[5] = 24 h, 1 µM, compound concentration 1 uM, replicate 1
[6] = 24 h, 1 µM, compound concentration 1 uM, replicate 2
[7] = 24 h, 10 µM, compound concentration 10 uM, replicate 1
[8] = 24 h, 10 µM, compound concentration 10 uM, replicate 2
[9] = 48 h, 1 µM, compound concentration 1 uM, replicate 1
[10] = 48 h, 1 µM, compound concentration 1 uM, replicate 2
[11] = 48 h, 10 µM, compound concentration 10 uM, replicate 1
[12] = 48 h, 10 µM, compound concentration 10 uM, replicate 2

SMILES: O=C(Nc1cc(-c2ccccc2)nn1-c1ccccc1F)c1ccc([N+](=O)[O-])cc1
- Population Apoptotic (%) [1]: 33%
- Population Fragmented Nuclei (%) [1]: 7%
- Population Healthy Nuclei (%) [1]: 78%
- Population Hoechst High Intensity Objects (%) [1]: 9%
- Population Membrane Permeable-Phenotype (%) [1]: 0%
- Population Mitochondria Different-Phenotype (%) [1]: 31%
- Population Mitotic Cells (%) [1]: 66%
- Population Normal (%) [1]: 90%
- Population Pyknosed Nuclei (%) [1]: 13%
- Population Tubulin-Different-Phenotype (%) [1]: 19%
- Total Cell Count [1]: 402
- Population Apoptotic (%) [2]: 37%
- Population Fragmented Nuclei (%) [2]: 6%
- Population Healthy Nuclei (%) [2]: 83%
- Population Hoechst High Intensity Objects (%) [2]: 6%
- Population Mitochondria Different-Phenotype (%) [2]: 48%
- Population Mitotic Cells (%) [2]: 62%
- Population Normal (%) [2]: 94%
- Population Pyknosed Nuclei (%) [2]: 9%
- Total Cell Count [2]: 417
- Population Apoptotic (%) [3]: 37%
- Population Fragmented Nuclei (%) [3]: 10%
- Population Healthy Nuclei (%) [3]: 71%
- Population Hoechst High Intensity Objects (%) [3]: 5%
- Population Membrane Permeable-Phenotype (%) [3]: 0%
- Population Mitochondria Different-Phenotype (%) [3]: 41%
- Population Mitotic Cells (%) [3]: 62%
- Population Normal (%) [3]: 94%
- Population Pyknosed Nuclei (%) [3]: 17%
- Population Tubulin-Different-Phenotype (%) [3]: 40%
- Total Cell Count [3]: 342
- Population Apoptotic (%) [4]: 44%
- Population Fragmented Nuclei (%) [4]: 6%
- Population Healthy Nuclei (%) [4]: 73%
- Population Hoechst High Intensity Objects (%) [4]: 6%
- Population Mitochondria Different-Phenotype (%) [4]: 65%
- Population Mitotic Cells (%) [4]: 55%
- Population Normal (%) [4]: 93%
- Population Pyknosed Nuclei (%) [4]: 20%
- Population Tubulin-Different-Phenotype (%) [4]: 45%
- Total Cell Count [4]: 367
- Population Apoptotic (%) [5]: 33%
- Population Fragmented Nuclei (%) [5]: 8%
- Population Healthy Nuclei (%) [5]: 78%
- Population Hoechst High Intensity Objects (%) [5]: 4%
- Population Membrane Permeable-Phenotype (%) [5]: 0%
- Population Mitochondria Different-Phenotype (%) [5]: 21%
- Population Mitotic Cells (%) [5]: 66%
- Population Normal (%) [5]: 95%
- Population Pyknosed Nuclei (%) [5]: 12%
- Population Tubulin-Different-Phenotype (%) [5]: 17%
- Total Cell Count [5]: 481
- Population Apoptotic (%) [6]: 35%
- Population Fragmented Nuclei (%) [6]: 12%
- Population Membrane Permeable-Phenotype (%) [6]: 1%
- Population Mitochondria Different-Phenotype (%) [6]: 31%
- Population Mitotic Cells (%) [6]: 64%
- Population Pyknosed Nuclei (%) [6]: 8%
- Population Tubulin-Different-Phenotype (%) [6]: 16%
- Total Cell Count [6]: 530
- Population Apoptotic (%) [7]: 15%
- Population Fragmented Nuclei (%) [7]: 9%
- Population Healthy Nuclei (%) [7]: 77%
- Population Hoechst High Intensity Objects (%) [7]: 2%
- Population Membrane Permeable-Phenotype (%) [7]: 0%
- Population Mitochondria Different-Phenotype (%) [7]: 35%
- Population Mitotic Cells (%) [7]: 84%
- Population Normal (%) [7]: 97%
- Population Pyknosed Nuclei (%) [7]: 13%
- Population Tubulin-Different-Phenotype (%) [7]: 35%
- Total Cell Count [7]: 434
- Population Apoptotic (%) [8]: 22%
- Population Fragmented Nuclei (%) [8]: 7%
- Population Healthy Nuclei (%) [8]: 83%
- Population Hoechst High Intensity Objects (%) [8]: 3%
- Population Mitochondria Different-Phenotype (%) [8]: 47%
- Population Mitotic Cells (%) [8]: 77%
- Population Normal (%) [8]: 96%
- Population Pyknosed Nuclei (%) [8]: 8%
- Population Tubulin-Different-Phenotype (%) [8]: 33%
- Total Cell Count [8]: 482
- Population Apoptotic (%) [9]: 17%
- Population Fragmented Nuclei (%) [9]: 13%
- Population Healthy Nuclei (%) [9]: 79%
- Population Hoechst High Intensity Objects (%) [9]: 3%
- Population Membrane Permeable-Phenotype (%) [9]: 2%
- Population Mitochondria Different-Phenotype (%) [9]: 14%
- Population Mitotic Cells (%) [9]: 82%
- Population Normal (%) [9]: 96%
- Population Pyknosed Nuclei (%) [9]: 7%
- Population Tubulin-Different-Phenotype (%) [9]: 9%
- Total Cell Count [9]: 893
- Population Apoptotic (%) [10]: 33%
- Population Fragmented Nuclei (%) [10]: 17%
- Population Healthy Nuclei (%) [10]: 74%
- Population Hoechst High Intensity Objects (%) [10]: 2%
- Population Mitochondria Different-Phenotype (%) [10]: 15%
- Population Mitotic Cells (%) [10]: 66%
- Population Normal (%) [10]: 97%
- Population Tubulin-Different-Phenotype (%) [10]: 11%
- Total Cell Count [10]: 799
- Population Apoptotic (%) [11]: 22%
- Population Fragmented Nuclei (%) [11]: 12%
- Population Healthy Nuclei (%) [11]: 77%
- Population Hoechst High Intensity Objects (%) [11]: 2%
- Population Membrane Permeable-Phenotype (%) [11]: 2%
- Population Mitochondria Different-Phenotype (%) [11]: 19%
- Population Mitotic Cells (%) [11]: 77%
- Population Normal (%) [11]: 97%
- Population Pyknosed Nuclei (%) [11]: 9%
- Population Tubulin-Different-Phenotype (%) [11]: 23%
- Total Cell Count [11]: 671
- Population Apoptotic (%) [12]: 20%
- Population Fragmented Nuclei (%) [12]: 15%
- Population Hoechst High Intensity Objects (%) [12]: 3%
- Population Membrane Permeable-Phenotype (%) [12]: 1%
- Population Mitochondria Different-Phenotype (%) [12]: 27%
- Population Mitotic Cells (%) [12]: 79%
- Population Normal (%) [12]: 96%
- Population Pyknosed Nuclei (%) [12]: 6%
- Population Tubulin-Different-Phenotype (%) [12]: 26%
- Total Cell Count [12]: 666

SMILES: COc1c(Nc2ccc(S(C)(=O)=O)nc2C)ncnc1OC1CCN(C(=O)OC(C)C)CC1 [ADP-597]
- Population Apoptotic (%) [1]: 29%
- Population Fragmented Nuclei (%) [1]: 5%
- Population Healthy Nuclei (%) [1]: 78%
- Population Hoechst High Intensity Objects (%) [1]: 6%
- Population Membrane Permeable-Phenotype (%) [1]: 0%
- Population Mitochondria Different-Phenotype (%) [1]: 47%
- Population Mitotic Cells (%) [1]: 70%
- Population Normal (%) [1]: 93%
- Population Pyknosed Nuclei (%) [1]: 16%
- Population Tubulin-Different-Phenotype (%) [1]: 36%
- Total Cell Count [1]: 430
- Population Apoptotic (%) [2]: 38%
- Population Fragmented Nuclei (%) [2]: 4%
- Population Healthy Nuclei (%) [2]: 80%
- Population Hoechst High Intensity Objects (%) [2]: 3%
- Population Mitochondria Different-Phenotype (%) [2]: 62%
- Population Mitotic Cells (%) [2]: 62%
- Population Normal (%) [2]: 96%
- Population Pyknosed Nuclei (%) [2]: 14%
- Population Tubulin-Different-Phenotype (%) [2]: 25%
- Total Cell Count [2]: 347
- Population Apoptotic (%) [3]: 47%
- Population Fragmented Nuclei (%) [3]: 7%
- Population Healthy Nuclei (%) [3]: 75%
- Population Hoechst High Intensity Objects (%) [3]: 8%
- Population Membrane Permeable-Phenotype (%) [3]: 0%
- Population Mitochondria Different-Phenotype (%) [3]: 70%
- Population Mitotic Cells (%) [3]: 52%
- Population Normal (%) [3]: 91%
- Population Pyknosed Nuclei (%) [3]: 17%
- Population Tubulin-Different-Phenotype (%) [3]: 44%
- Total Cell Count [3]: 302
- Population Healthy Nuclei (%) [4]: 72%
- Population Hoechst High Intensity Objects (%) [4]: 25%
- Population Mitochondria Different-Phenotype (%) [4]: 71%
- Population Normal (%) [4]: 74%
- Population Pyknosed Nuclei (%) [4]: 20%
- Population Tubulin-Different-Phenotype (%) [4]: 36%
- Total Cell Count [4]: 238
- Population Apoptotic (%) [5]: 23%
- Population Fragmented Nuclei (%) [5]: 7%
- Population Healthy Nuclei (%) [5]: 81%
- Population Hoechst High Intensity Objects (%) [5]: 2%
- Population Membrane Permeable-Phenotype (%) [5]: 0%
- Population Mitochondria Different-Phenotype (%) [5]: 20%
- Population Mitotic Cells (%) [5]: 76%
- Population Normal (%) [5]: 97%
- Population Pyknosed Nuclei (%) [5]: 11%
- Population Tubulin-Different-Phenotype (%) [5]: 16%
- Total Cell Count [5]: 587
- Population Apoptotic (%) [6]: 30%
- Population Fragmented Nuclei (%) [6]: 6%
- Population Healthy Nuclei (%) [6]: 84%
- Population Hoechst High Intensity Objects (%) [6]: 3%
- Population Membrane Permeable-Phenotype (%) [6]: 1%
- Population Mitochondria Different-Phenotype (%) [6]: 34%
- Population Mitotic Cells (%) [6]: 69%
- Population Normal (%) [6]: 96%
- Population Pyknosed Nuclei (%) [6]: 9%
- Population Tubulin-Different-Phenotype (%) [6]: 15%
- Total Cell Count [6]: 447
- Population Apoptotic (%) [7]: 44%
- Population Fragmented Nuclei (%) [7]: 9%
- Population Healthy Nuclei (%) [7]: 74%
- Population Hoechst High Intensity Objects (%) [7]: 7%
- Population Membrane Permeable-Phenotype (%) [7]: 0%
- Population Mitochondria Different-Phenotype (%) [7]: 58%
- Population Mitotic Cells (%) [7]: 55%
- Population Normal (%) [7]: 92%
- Population Pyknosed Nuclei (%) [7]: 15%
- Population Tubulin-Different-Phenotype (%) [7]: 38%
- Total Cell Count [7]: 355
- Population Apoptotic (%) [8]: 63%
- Population Fragmented Nuclei (%) [8]: 11%
- Population Healthy Nuclei (%) [8]: 71%
- Population Hoechst High Intensity Objects (%) [8]: 21%
- Population Mitochondria Different-Phenotype (%) [8]: 54%
- Population Mitotic Cells (%) [8]: 36%
- Population Normal (%) [8]: 78%
- Population Pyknosed Nuclei (%) [8]: 17%
- Population Tubulin-Different-Phenotype (%) [8]: 25%
- Total Cell Count [8]: 300
- Population Apoptotic (%) [9]: 25%
- Population Fragmented Nuclei (%) [9]: 13%
- Population Healthy Nuclei (%) [9]: 78%
- Population Hoechst High Intensity Objects (%) [9]: 2%
- Population Membrane Permeable-Phenotype (%) [9]: 0%
- Population Mitochondria Different-Phenotype (%) [9]: 18%
- Population Mitotic Cells (%) [9]: 75%
- Population Normal (%) [9]: 97%
- Population Pyknosed Nuclei (%) [9]: 8%
- Population Tubulin-Different-Phenotype (%) [9]: 13%
- Total Cell Count [9]: 924
- Population Apoptotic (%) [10]: 36%
- Population Healthy Nuclei (%) [10]: 77%
- Population Hoechst High Intensity Objects (%) [10]: 5%
- Population Membrane Permeable-Phenotype (%) [10]: 1%
- Population Mitochondria Different-Phenotype (%) [10]: 23%
- Population Mitotic Cells (%) [10]: 63%
- Population Normal (%) [10]: 94%
- Population Pyknosed Nuclei (%) [10]: 9%
- Population Tubulin-Different-Phenotype (%) [10]: 14%
- Total Cell Count [10]: 590
- Population Apoptotic (%) [11]: 35%
- Population Fragmented Nuclei (%) [11]: 15%
- Population Healthy Nuclei (%) [11]: 73%
- Population Hoechst High Intensity Objects (%) [11]: 4%
- Population Membrane Permeable-Phenotype (%) [11]: 0%
- Population Mitochondria Different-Phenotype (%) [11]: 38%
- Population Mitotic Cells (%) [11]: 64%
- Population Normal (%) [11]: 95%
- Population Pyknosed Nuclei (%) [11]: 11%
- Population Tubulin-Different-Phenotype (%) [11]: 23%
- Total Cell Count [11]: 494
- Population Apoptotic (%) [12]: 43%
- Population Fragmented Nuclei (%) [12]: 13%
- Population Hoechst High Intensity Objects (%) [12]: 10%
- Population Mitochondria Different-Phenotype (%) [12]: 32%
- Population Mitotic Cells (%) [12]: 56%
- Population Normal (%) [12]: 89%
- Population Pyknosed Nuclei (%) [12]: 12%
- Population Tubulin-Different-Phenotype (%) [12]: 18%
- Total Cell Count [12]: 392
